Results published in ChEMBL document CHEMBL5137066, “Discovery of BLU-945, a Reversible, Potent, and Wild-Type-Sparing Next-Generation EGFR Mutant Inhibitor for Treatment-Resistant Non-Small-Cell Lung Cancer” (J Med Chem, 2022).
pIC50: −log10 of the molar value. Calls of active or inactive are those of the source. The calls are words filed in the database; no cut-off is given here.

Tests used:
[1] = biological target: T1, Epidermal growth factor receptor (Homo sapiens, UniProt P00533, L858R/T790M); assay: Inhibition of N-terminal GST tagged recombinant human EGFR L858R/T790M (669 to end residues) double mutant expressed in baculovirus infected Sf9 insect cells expression system using 5-FAM-EEPLYINSFPAKKK-CONH peptide as substrate preincubated for 10 mins followed by peptide substrate addition in presence of ATP
T1 sequence (P00533 25-1210 T790M/L858R limits assumed): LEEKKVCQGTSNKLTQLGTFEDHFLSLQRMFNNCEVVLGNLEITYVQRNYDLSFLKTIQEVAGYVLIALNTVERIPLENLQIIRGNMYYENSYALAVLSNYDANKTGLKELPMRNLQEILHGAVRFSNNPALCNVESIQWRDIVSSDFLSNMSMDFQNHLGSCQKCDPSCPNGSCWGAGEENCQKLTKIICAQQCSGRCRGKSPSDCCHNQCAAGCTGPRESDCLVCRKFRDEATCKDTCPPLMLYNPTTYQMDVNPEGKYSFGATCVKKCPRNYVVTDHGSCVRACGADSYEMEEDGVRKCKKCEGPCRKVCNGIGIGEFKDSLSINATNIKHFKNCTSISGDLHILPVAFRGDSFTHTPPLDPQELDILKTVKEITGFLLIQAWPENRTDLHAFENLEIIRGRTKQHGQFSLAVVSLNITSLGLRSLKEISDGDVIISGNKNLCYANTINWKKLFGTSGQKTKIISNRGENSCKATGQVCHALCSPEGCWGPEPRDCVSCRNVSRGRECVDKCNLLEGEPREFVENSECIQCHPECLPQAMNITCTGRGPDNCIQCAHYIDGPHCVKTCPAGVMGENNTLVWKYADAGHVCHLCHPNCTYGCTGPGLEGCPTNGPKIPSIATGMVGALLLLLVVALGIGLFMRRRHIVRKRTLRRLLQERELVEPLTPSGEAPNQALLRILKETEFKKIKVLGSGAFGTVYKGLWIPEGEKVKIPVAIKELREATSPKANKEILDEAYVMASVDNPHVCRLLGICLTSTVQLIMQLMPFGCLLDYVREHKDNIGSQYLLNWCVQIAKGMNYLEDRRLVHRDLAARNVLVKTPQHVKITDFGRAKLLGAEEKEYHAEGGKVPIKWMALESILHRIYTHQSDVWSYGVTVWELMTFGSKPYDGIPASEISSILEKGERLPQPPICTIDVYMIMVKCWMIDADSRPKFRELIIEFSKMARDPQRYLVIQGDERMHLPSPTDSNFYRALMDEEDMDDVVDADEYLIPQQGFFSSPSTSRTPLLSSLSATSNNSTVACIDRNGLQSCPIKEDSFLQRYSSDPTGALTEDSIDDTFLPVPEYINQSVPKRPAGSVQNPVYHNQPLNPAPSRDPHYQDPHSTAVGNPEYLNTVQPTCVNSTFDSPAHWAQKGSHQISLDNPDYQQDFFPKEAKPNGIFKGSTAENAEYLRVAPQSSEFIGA

[2] = Inhibition of N-terminal GST tagged recombinant human EGFR L858R/T790M/C790S (668 to end residues) triple mutant expressed in baculovirus infected Sf9 insect cells using 5-FAM-EEPLYINSFPAKKK-CONH peptide as substrate preincubated for 10 mins followed by peptide substrate addition in presence of ATP
[3] = biological target: T2, Epidermal growth factor receptor (Homo sapiens, UniProt P00533); assay: Inhibition of N-terminal GST tagged recombinant wild type human EGFR expressed in baculovirus infected Sf9 insect cells expression system using 5-FAM-EEPLYINSFPAKKK-CONH peptide as substrate preincubated for 10 mins followed by peptide substrate addition in presence of ATP
T2 sequence (P00533 whole entry): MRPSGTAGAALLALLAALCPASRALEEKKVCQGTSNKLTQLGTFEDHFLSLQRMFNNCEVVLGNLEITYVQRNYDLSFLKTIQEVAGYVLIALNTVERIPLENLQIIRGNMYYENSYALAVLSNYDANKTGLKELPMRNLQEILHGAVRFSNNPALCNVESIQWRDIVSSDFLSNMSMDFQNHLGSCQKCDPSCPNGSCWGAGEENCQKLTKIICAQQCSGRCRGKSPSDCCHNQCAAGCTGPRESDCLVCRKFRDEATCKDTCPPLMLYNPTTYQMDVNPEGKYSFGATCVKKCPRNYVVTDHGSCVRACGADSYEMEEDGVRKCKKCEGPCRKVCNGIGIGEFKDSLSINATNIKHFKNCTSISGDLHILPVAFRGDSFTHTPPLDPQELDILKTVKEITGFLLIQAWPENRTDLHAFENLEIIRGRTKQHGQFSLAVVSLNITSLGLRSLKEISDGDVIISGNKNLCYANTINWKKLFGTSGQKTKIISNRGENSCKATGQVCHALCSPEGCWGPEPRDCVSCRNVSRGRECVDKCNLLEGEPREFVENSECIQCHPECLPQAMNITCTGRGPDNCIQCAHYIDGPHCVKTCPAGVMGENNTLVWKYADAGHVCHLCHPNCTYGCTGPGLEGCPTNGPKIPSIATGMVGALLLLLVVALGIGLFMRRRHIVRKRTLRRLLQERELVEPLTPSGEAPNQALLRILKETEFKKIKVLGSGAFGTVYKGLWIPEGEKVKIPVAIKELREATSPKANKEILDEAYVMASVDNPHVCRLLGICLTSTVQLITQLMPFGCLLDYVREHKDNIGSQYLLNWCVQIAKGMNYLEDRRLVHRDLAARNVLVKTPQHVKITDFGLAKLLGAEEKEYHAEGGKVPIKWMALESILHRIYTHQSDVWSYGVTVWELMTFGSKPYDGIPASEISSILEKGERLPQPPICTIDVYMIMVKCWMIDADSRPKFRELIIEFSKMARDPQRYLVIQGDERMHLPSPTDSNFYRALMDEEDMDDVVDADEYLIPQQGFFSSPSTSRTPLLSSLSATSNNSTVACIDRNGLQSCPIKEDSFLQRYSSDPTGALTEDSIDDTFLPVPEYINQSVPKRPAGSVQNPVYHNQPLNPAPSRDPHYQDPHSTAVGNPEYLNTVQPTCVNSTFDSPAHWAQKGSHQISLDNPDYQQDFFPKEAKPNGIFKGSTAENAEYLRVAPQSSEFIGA

[4] = biological target: T1, Epidermal growth factor receptor; assay: Inhibition of EGF stimulated EGFR L858R/T790M double mutant phosphorylation in human NCI-H1975 cells preincubated for 4 to 5 hrs followed by EGF stimulation for 10 mins by AlphaLISA method; assay type: cell-based
[5] = biological target: T2, Epidermal growth factor receptor; assay: Inhibition of wild type EGFR in human A-431 cells preincubated for 4 to 5 hrs followed by EGF stimulation for 10 mins by AlphaLISA method; assay type: cell-based
[6] = Apparent permeability across apical to basolateral side in MDCK-MDR1 cells; assay type: ADME, cell-based, Canis lupus familiaris; settings: dog
[7] = Efflux ratio of apparent permeability in MDCK-MDR1 cells; assay type: ADME, cell-based, Canis lupus familiaris; settings: dog
[8] = Intrinsic clearance in human liver microsomes in presence of NADPH; assay type: ADME, Microsome
Summary of the method: (§1)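 Intrinsic clearance measured in isolated liver microsomes of each species with NADPH, expressed in μL/min/mg.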

[9] = Intrinsic clearance in cynomolgus monkey liver microsomes in presence of NADPH; assay type: ADME, Macaca fascicularis, Microsome; summary of the method: as §1
[10] = Intrinsic clearance in human hepatocytes assessed per million cells; assay type: ADME, cell-based, Hepatocyte
Summary of the method: (§2)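 Intrinsic clearance measured in isolated hepatocytes of each species, expressed in μL/min/million cells.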

[11] = Intrinsic clearance in cynomolgus monkey hepatocytes assessed per million cells; assay type: ADME, cell-based, Macaca fascicularis, Hepatocyte; summary of the method: as §2
[12] = Clearance in cynomolgus monkey at 0.5 mg/kg,iv; assay type: ADME, organism-based, Macaca fascicularis; settings: in vivo
Summary of the method: (§3)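 Cynomolgus monkeys given a single IV bolus of 0.5 mg/kg in 5% DMSO + 5% kolliphor HS 15 + 90% saline. Clearance is plasma clearance after the bolus.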

[13] = Unbound clearance in cynomolgus monkey assessed as clearance/free fraction ratio at 0.5 mg/kg, iv; assay type: ADME, organism-based, Macaca fascicularis; settings: in vivo
Summary of the method: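 Cynomolgus monkey, 0.5 mg/kg IV bolus in 5% DMSO/5% kolliphor HS 15/90% saline. Unbound clearance = in vivo plasma clearance divided by the free fraction. Free fraction comes from plasma protein binding measured by ultracentrifugation.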

[14] = Half life in cynomolgus monkey at 0.5 mg/kg, iv; assay type: ADME, organism-based, Macaca fascicularis; settings: in vivo; summary of the method: as §3
[15] = Plasma protein binding in cynomolgus monkey assessed as unbound fraction by ultracentrifugation method; assay type: ADME, cell-free, Macaca fascicularis
Summary of the method: (§4)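 Plasma protein binding determined by ultracentrifugation, reported as the unbound fraction.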

[16] = Volume of distribution at steady state in Sprague-Dawley rat at 1 mg/kg, iv; assay type: ADME, organism-based; settings: in vivo, read-out: Vdss
[17] = Half life in Sprague-Dawley rat at 1 mg/kg, iv; assay type: ADME, organism-based; settings: in vivo
Summary of the method: (§5)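 Sprague–Dawley rats (n = 3), single IV bolus of 1 mg/kg in 10% DMSO, 10% solutol, 80% of a 20% HP-β-CD solution (in water or in saline, depending on compound). Clearance is plasma clearance after the IV bolus.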

[18] = Lipophilicity, logD of compound at pH 7.4; assay type: physicochemical; settings: buffer
NCI-H1975 [19] = assay: Antitumor activity against human NCI-H1975 cells xenografted in BALB/c mouse assessed as reduction in tumor volume at 30 mg/kg, po bid administered via oral gavage for 14 days; assay type: functional, organism-based; settings: time 14.0 day
Summary of the method: (§6)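 Female BALB/c nude mice, 6–8 weeks old, inoculated s.c. in right flank with 5 × 10^6 NCI-H1975 cells in PBS:Matrigel 1:1. Randomized and dosed by oral gavage BID once mean tumor volume reached ~155 mm3. Tumor size and body weight measured every second day. Volume = 0.5ab2 (a, b long and short diameters). Plasma taken 2, 6, 12 h after the last dose for LC-MS/MS.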

NCI-H1975 [20] = assay: Antitumor activity against human NCI-H1975 cells xenografted in BALB/c mouse assessed as reduction in tumor volume at 100 mg/kg , po bid administered via oral gavage for 14 days; assay type: functional, organism-based; settings: time 14.0 day; summary of the method: as §6
[21] = Toxicity in BALB/c nude mouse xenografted with human NCI-H1975 cells assessed as effect on body weight at 30 mg/kg, po bid administered via oral gavage for 14 days; assay type: organism-based; settings: in vivo, 336 h, time 14 day; summary of the method: as §6
[22] = Toxicity in BALB/c nude mouse xenografted with human NCI-H1975 cells assessed as effect on body weight at 100 mg/kg , po bid administered via oral gavage for 14 days; assay type: organism-based; settings: in vivo, 336 h, time 14 day; summary of the method: as §6
[23] = Toxicity in BALB/c nude mouse xenografted with human NCI-H1975 cells assessed as effect on body weight at 25 mg/kg , po qd administered via oral gavage for 14 days; assay type: organism-based; settings: in vivo, 336 h, time 14 day
Summary of the method: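 Female BALB/c nude mice, 6–8 weeks old, bearing s.c. right-flank NCI-H1975 xenografts (5 × 10^6 cells in PBS:Matrigel 1:1). Once-daily oral gavage began at mean tumor volume ~155 mm3. Body weight and tumor size recorded every second day.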

[24] = Thermodynamic solubility of the compound at pH 1.5; assay type: physicochemical; settings: buffer
[25] = Thermodynamic solubility of the compound at pH 6.5; assay type: physicochemical; settings: buffer
[26] = Plasma protein binding in human assessed as unbound fraction by ultracentrifugation method; assay type: ADME, cell-free; summary of the method: as §4
[27] = Plasma protein binding in rat assessed as unbound fraction by ultracentrifugation method; assay type: ADME, cell-free; summary of the method: as §4
[28] = Plasma protein binding in dog assessed as unbound fraction by ultracentrifugation method; assay type: ADME, cell-free, Canis lupus familiaris; summary of the method: as §4
[29] = Plasma clearance in Sprague-Dawley rat at 1 mg/kg, iv; assay type: ADME, organism-based; summary of the method: as §5
[30] = Oral bioavailability in Sprague-Dawley rat at […]; assay type: ADME, organism-based; settings: in vivo, dose 2.5 mg/kg
[31] = Plasma clearance in cynomolgus monkey at 0.5 mg/kg, iv; assay type: ADME, organism-based, Macaca fascicularis; summary of the method: as §3
[32] = Volume of distribution at steady state in cynomolgus monkey at 0.5 mg/kg, iv; assay type: ADME, organism-based, Macaca fascicularis; settings: in vivo, read-out: Vdss
[33] = Oral bioavailability in cynomolgus monkey at […], iv; assay type: ADME, organism-based, Macaca fascicularis; settings: in vivo, dose 2.5 mg/kg
[34] = Plasma clearance in beagle dog at 0.5 mg/kg, iv; assay type: ADME, organism-based, Canis lupus familiaris
Summary of the method: (§7)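 Beagle dogs, single IV dose of 0.5 mg/kg in 5% DMSO + 5% kolliphor HS 15 + 90% saline. Clearance is plasma clearance.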

[35] = Half life in beagle dog at 0.5 mg/kg, iv; assay type: ADME, organism-based, Canis lupus familiaris; settings: in vivo; summary of the method: as §7
[36] = Volume of distribution at steady state in Beagle dog at 0.5 mg/kg, iv; assay type: ADME, organism-based, Canis lupus familiaris; settings: in vivo, read-out: Vdss
[37] = Oral bioavailability in Beagle dog at […], iv; assay type: ADME, organism-based, Canis lupus familiaris; settings: in vivo, dose 2.5 mg/kg
[38] = system: Ba/F3 EGFR-T790M/C797S/L858R; assay: Antitumor activity against mouse Ba/F3 EGFR-T790M/C797S/L858R cells implanted in NOD SCID mouse assessed as reduction in tumor volume at 100 mg/kg, po bid administered via oral gavage for 14 days; assay type: functional, organism-based; settings: time 14.0 day
[39] = system: Ba/F3 EGFR-Del19/T790M/C797S; assay: Antitumor activity against osimertinib-resistant mouse Ba/F3 EGFR-Del19/T790M/C797S cells implanted in NOD SCID mouse assessed as reduction in tumor volume at 100 mg/kg , po bid administered via oral gavage for 14 days; assay type: functional, organism-based; settings: time 14.0 day
NSCLC = assay type: functional, organism-based; settings: Homo sapiens, dose 75-100 mg/kg, route po, time 56.0 day
[40] = Clearance in Sprague-Dawley rat at 1 mg/kg, iv; assay type: ADME, organism-based; settings: in vivo; summary of the method: as §5
[41] = Oral bioavailability in Sprague-Dawley rat at 5 mg/kg; assay type: ADME, organism-based; settings: in vivo
Summary of the method: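 Sprague–Dawley rats (n = 3) received 1 mg/kg IV and 5 mg/kg PO. IV vehicle was 10% DMSO/10% solutol/80% (20% HP-β-CD). PO vehicle was a suspension in 20% solutol in 0.5% MC in water, or a solution matching the IV vehicle, depending on compound.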

[42] = Intrinsic clearance in rat liver microsomes in presence of NADPH; assay type: ADME, Microsome; summary of the method: as §1
[43] = Intrinsic clearance in dog liver microsomes in presence of NADPH; assay type: ADME, Canis lupus familiaris, Microsome; summary of the method: as §1
[44] = Intrinsic clearance in rat hepatocytes assessed per million cells; assay type: ADME, cell-based, Hepatocyte; summary of the method: as §2
[45] = Intrinsic clearance in dog hepatocytes assessed per million cells; assay type: ADME, cell-based, Canis lupus familiaris, Hepatocyte; summary of the method: as §2

CC(C)c1ccc(N2C[C@H](CS(C)(=O)=O)[C@H]2C)c2cnc(Nc3ccnc(N4CC[C@@](C)(O)[C@@H](F)C4)n3)cc12
pIC50 [1]: 9.40 | pIC50 [2]: 9.30 | pIC50 [3]: 5.96 | pIC50 [4]: 8.42 | pIC50 [5]: 5.92 | Papp [6]: 5 10^-6 cm/s | efflux ratio [7]: 3 | CLH [8]: 5.1 µL/min/mg | CLH [9]: 23 µL/min/mg | CLH [10]: 3.2 µL/min | CLH [11]: 1.5 uL/min/10^6 cells | clearance [12]: 8.8 mL/min/kg | Ratio [13]: 170 | half-life [14]: 4.8 h

CO[C@@H]1[C@H](O)CN(c2nccc(Nc3cc4c(C(C)C)ccc(N5C[C@H](CS(C)(=O)=O)[C@H]5C)c4cn3)n2)CC1(F)F
pIC50 [1]: 9.15 | pIC50 [3]: 6.09 | pIC50 [4]: 8.59 | pIC50 [5]: 6.72 | Papp [6]: 8 10^-6 cm/s | efflux ratio [7]: 2 | CLH [8]: 19 µL/min/mg | CLH [9]: 25 µL/min/mg | CLH [10]: 16 µL/min | CLH [11]: 49 uL/min/10^6 cells | clearance [12]: 9.1 mL/min/kg | Ratio [13]: 294 | half-life [14]: 4.5 h

CO[C@@H]1CCN(c2nccc(Nc3cc4c(C(C)C)ccc(N5C[C@H](CS(C)(=O)=O)[C@H]5C)c4cn3)n2)C[C@@H]1F [TIGOZERTINIB]
Fu [15]: 3.5% | Vd [16]: 2.3 L/kg | Papp [6]: 8 10^-6 cm/s | half-life [17]: 1.3 h | CLH [8]: 89 µL/min/mg | CLH [9]: 109 µL/min/mg | logD [18]: 3.8 | CLH [10]: 23 µL/min | clearance [12]: 4.9 mL/min/kg | half-life [14]: 3.5 h | Activity (NCI-H1975 [19]): Active | Activity (NCI-H1975 [20]): Active | Activity [21]: Non-Toxic | Activity [22]: Non-Toxic | Activity [23]: Non-Toxic | Therm_solubility [24]: 11000 µg/mL | Therm_solubility [25]: 10 µg/mL | Fu [26]: 1.1% | Fu [27]: 0.9% | Fu [28]: 1.4% | clearance [29]: 32.4 mL/min/kg | F [30]: 48% | clearance [31]: 4.9 mL/min/kg | Vd [32]: 1.6 L/kg | F [33]: 33% | clearance [34]: 13.7 mL/min/kg | half-life [35]: 4.9 h | Vd [36]: 3.9 L/kg | F [37]: 49% | Activity [38]: Active | Activity [39]: Active | Activity (NSCLC): Active

CC(C)c1ccc(N2C[C@H](CS(C)(=O)=O)[C@H]2C)c2cnc(Nc3ccnc(N4CC[C@@H](O)[C@@](C)(F)C4)n3)cc12
Papp [6]: 9 10^-6 cm/s | clearance [40]: 25 mL/min/kg | half-life [17]: 1.3 h | F [41]: 50% | CLH [8]: 7.2 µL/min/mg | CLH [42]: 43 µL/min/mg | CLH [43]: 20 µL/min/mg | CLH [9]: 55 µL/min/mg | CLH [10]: 41 µL/min | CLH [44]: 33 µL/min | CLH [45]: 21 µL/min | clearance [12]: 31.8 mL/min/kg | half-life [14]: 2.9 h
